In series [1] the test system is Plasmodium falciparum. Nature of the series: Resistance index ratio of IC50 for asexual erythrocyte stage of chloroquine-resistant Plasmodium falciparum Dd2 to IC50 for asexual erythrocyte stage of chloroquine-sensitive Plasmodium falciparum D10. It is filed as functional.
In series [2] the test system is CHO. Nature of the series: Cytotoxicity against CHO cells by MTT assay. Particulars: for Activity: chinese hamster, cho; for IC50: Cricetulus griseus, CHO. It is filed as cell-based, Cricetulus griseus.
The subject of series [3] is Plasmodium falciparum. The experiment in a line: Antimalarial activity against asexual erythrocyte stage of chloroquine-sensitive Plasmodium falciparum D10 by parasite lactate dehydrogenase assay. The series is classed as functional, organism-based. The method in brief: (§1)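 Asexual erythrocyte-stage P. falciparum kept in continuous culture (modified Trager–Jensen). Growth was read by parasite lactate dehydrogenase assay. Stocks were 20 mg/ml in 100% DMSO, sonicated, and tested as suspension if not dissolved. Full dose–response started at 100 ng/ml, with 2-fold serial dilution in complete medium to 10 concentrations (lowest 0.2 ng/ml). Each strain was tested in triplicate on one occasion. IC50 is 50% parasite growth inhibition.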

The test system of series [4] is Plasmodium falciparum. Nature of the series: Antimalarial activity against asexual erythrocyte stage of chloroquine-resistant Plasmodium falciparum Dd2 by parasite lactate dehydrogenase assay. The series is classed as functional, organism-based. The method in brief:
as §1

With `C[C@H]1[C@@H](OCCN2CCOCC2)O[C@@H]2O[C@@]3(C)CC[C@H]4[C@H](C)CC[C@@H]1[C@@]24OO3.O=C(O)C(=O)O`, in series [1], the “Ratio IC50” value stood at 3.483. For the same compound, the Activity entry in series [2] is “Non-toxic”. Moreover, the IC50 in series [3] amounted to 4.64 nM; in series [4] it was 16.2 nM.

On to `C[C@H]1[C@@H](OCCNCCN2CCOCC2)O[C@@H]2O[C@@]3(C)CC[C@H]4[C@H](C)CC[C@@H]1[C@@]24OO3.O=C(O)C(=O)O`, for which the “Ratio IC50” value in series [1] turned out to be 8.945. Besides, in series [2], the Activity entry is “Non-toxic”. Further, the IC50 in series [3] came out at 6.88 nM; in series [4] it was 61.6 nM.

As to `C[C@H]1[C@@H](OCCN2CCCCC2)O[C@@H]2O[C@@]3(C)CC[C@H]4[C@H](C)CC[C@@H]1[C@@]24OO3.O=C(O)C(=O)O`, in series [1], the “Ratio IC50” value amounted to 9.695. Further, in series [2], the Activity entry is recorded as “Non-toxic”. For the same compound, the IC50 in series [3] is 3.31 nM; in series [4], 32.1 nM.

`C[C@H]1[C@@H](OCCNCCN2CCCCC2)O[C@@H]2O[C@@]3(C)CC[C@H]4[C@H](C)CC[C@@H]1[C@@]24OO3.O=C(O)C(=O)O`: in series [1], the “Ratio IC50” value turned out to be 9.932. Besides, the Activity result in series [2] is reported as “Non-toxic”. In addition, the IC50 in series [3] came to 6.72 nM; in series [4], 66.7 nM.

With `CC(C)N(CCNCCO[C@H]1O[C@@H]2O[C@@]3(C)CC[C@H]4[C@H](C)CC[C@@H]([C@H]1C)[C@@]24OO3)C(C)C.O=C(O)C(=O)O`, the “Ratio IC50” value in series [1] was determined as 26.24. Also, in series [2], the Activity entry was “Non-toxic”. For the same compound, the IC50 in series [3] is 1.83 nM; in series [4] it was 48.1 nM.

Turning to `C[C@H]1[C@@H](OCCNCc2ccco2)O[C@@H]2O[C@@]3(C)CC[C@H]4[C@H](C)CC[C@@H]1[C@@]24OO3.O=C(O)C(=O)O`, the “Ratio IC50” value in series [1] came out at 8.858. For the same compound, the IC50 in series [2] amounted to 79700 nM; in series [3], 2.41 nM; in series [4], 21.4 nM.

Consider `C[C@H]1[C@@H](OCCN(C)Cc2ccccc2)O[C@@H]2O[C@@]3(C)CC[C@H]4[C@H](C)CC[C@@H]1[C@@]24OO3.O=C(O)C(=O)O`, for which the “Ratio IC50” value in series [1] is given as 13.888. In addition, the IC50 in series [2] was 141000 nM; in series [3], 1.44 nM; in series [4], 20.1 nM.

For the compound `C[C@H]1[C@@H](OCCNCCCn2ccnc2)O[C@@H]2O[C@@]3(C)CC[C@H]4[C@H](C)CC[C@@H]1[C@@]24OO3.O=C(O)C(=O)O`, the “Ratio IC50” value in series [1] is given as 31.343. Besides, in series [2], the Activity entry was “Non-toxic”. Also, the IC50 was 6.04 nM in series [3] and 189 nM in series [4].

As to `C[C@H]1[C@@H](OCCNCCNc2ccccc2)O[C@@H]2O[C@@]3(C)CC[C@H]4[C@H](C)CC[C@@H]1[C@@]24OO3.O=C(O)C(=O)O`, in series [1], the “Ratio IC50” value came to 21.086. In addition, the IC50 in series [2] was 47500 nM; in series [3] it was 2.61 nM; in series [4], 55.1 nM.

Turning to `C[C@H]1[C@@H](OCCN2CCNCC2)O[C@@H]2O[C@@]3(C)CC[C@H]4[C@H](C)CC[C@@H]1[C@@]24OO3.O=C(O)C(=O)O`, the “Ratio IC50” value in series [1] came to 28.318. Also, the Activity entry in series [2] is given as “Non-toxic”. For the same compound, the values for the IC50 in series [3] and in series [4] were 1.8 nM and 50.9 nM, respectively.

Turning to `CC(C)CNCCO[C@H]1O[C@@H]2O[C@@]3(C)CC[C@H]4[C@H](C)CC[C@@H]([C@H]1C)[C@@]24OO3.O=C(O)C(=O)O`, the “Ratio IC50” value in series [1] is reported as 13.68. In addition, the results for the IC50 in series [2], in series [3] and in series [4] were 72900 nM, 4.01 nM and 54.9 nM, respectively.

With `C[C@H]1[C@@H](O)O[C@@H]2O[C@@]3(C)CC[C@H]4[C@H](C)CC[C@@H]1[C@@]24OO3` [ARTENIMOL], in series [1], the “Ratio IC50” value came out at 4.433. Moreover, the IC50 came to 0.785 nM in series [3] and 3.48 nM in series [4].

In series [2], `CC[C@H]1CN2CCc3cc(OC)c(OC)cc3[C@@H]2C[C@@H]1C[C@H]1NCCc2cc(OC)c(OC)cc21` [EMETINE] came in with a half-maximal inhibitory concentration (IC50) of 19.8 nM.

As to `C[C@H]1[C@H](OC(=O)CCC(=O)[O-])O[C@@H]2O[C@@]3(C)CC[C@H]4[C@H](C)CC[C@@H]1[C@@]24OO3.[Na+]` [SODIUM ARESUNATE], the “Ratio IC50” value in series [1] was found to be 27.719. In addition, the values for the 50% inhibitory concentration (IC50) in series [3] and in series [4] were 0.933 nM and 25.9 nM, respectively.

The IC50 is the concentration that gives 50% inhibition.

The record behind these values is ChEMBL document CHEMBL2057139, “Synthesis, antimalarial activity and cytotoxicity of 10-aminoethylether derivatives of artemisinin” (Bioorg Med Chem, 2012).
